High-throughput results from PubChem BioAssay.
RGS4 block: RGS4 inhibitors, primary screen, cell-based, HEK293 M3R inducible RGS4, calcium flux. 0.45% of 310,000 active. B-score at 10 µM. Fluo-4 calcium flux; hits give high values; triggered by carbachol at its EC20. Regulator of G-protein signaling 4 (Homo sapiens), P49798;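 active means B-score, a plate-corrected calcium signal, over three deviations above library mean, with baseline fluorescence within five deviations of library mean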;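 further: RGS4 expression induced by doxycycline in cells with stable M3 receptor; B-score is computed from the integrated fluorescence ratio over baseline after carbachol; higher B-score means a larger calcium signal and so more RGS4 inhibition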
Target sequence (P49798 whole entry, looked up): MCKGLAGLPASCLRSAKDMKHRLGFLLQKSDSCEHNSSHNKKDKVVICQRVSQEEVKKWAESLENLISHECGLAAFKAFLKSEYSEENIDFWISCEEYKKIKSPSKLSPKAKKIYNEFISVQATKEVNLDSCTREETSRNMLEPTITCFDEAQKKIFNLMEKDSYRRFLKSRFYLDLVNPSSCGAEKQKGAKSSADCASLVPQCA
MrgX1 ag: agonists of human MrgX1 receptor, primary screen, HEK293 cells, Fluo-4 calcium flux. Mas-related G-protein coupled receptor member X1 (Homo sapiens), Q96LB2. AID 588627, 2011. B-score at 10 µM. Fluo-4 calcium fluorescence, agonist mode; hits give high values. 0.44% of 310,000 active;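 active means calcium response B-score plate-corrected fluorescence ratio at least 3 library SD, with starting fluorescence B-score inside 5 SD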
Target sequence (Q96LB2 whole entry, looked up): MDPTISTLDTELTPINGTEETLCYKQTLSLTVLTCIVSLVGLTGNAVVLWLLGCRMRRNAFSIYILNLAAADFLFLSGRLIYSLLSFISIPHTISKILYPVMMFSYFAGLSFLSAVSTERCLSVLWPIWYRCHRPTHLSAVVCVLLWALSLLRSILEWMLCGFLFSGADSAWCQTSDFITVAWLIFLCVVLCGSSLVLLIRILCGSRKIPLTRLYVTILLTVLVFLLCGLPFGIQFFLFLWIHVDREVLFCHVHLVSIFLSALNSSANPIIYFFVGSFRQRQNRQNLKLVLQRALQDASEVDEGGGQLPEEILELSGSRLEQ
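Material: MrgX1-expressing HEK293 cells; input: 15,000 cells per well; doses: test compound given as first of three sequential additions; schedule: overnight plating before 1 h dye loading; technique: Fluo-4 NW calcium-flux fluorescence, kinetic read; evaluation: baseline-normalised fluorescence change ratio, B-scored; control set: plate-wise positive and negative controls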
MrgX1 allo act: positive allosteric modulators of MrgX1, primary screen, HEK293 cells, Fluo-4 calcium flux; 0.63% of 310,000 active; FDSS; hits give high values; B-score at 10 µM;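 active means plate-corrected calcium response at least 3 library SD above typical, normal starting fluorescence, not activating the receptor alone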;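 further: compound read alongside a low EC10 to EC30 dose of BAM8-22 agonist; peak minus trough fluorescence over baseline measured at the second addition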
RGS4 pot: RGS4 potentiators or activators, primary screen, cell-based, HEK293 M3R inducible RGS4, calcium flux; carbachol calcium flux Fluo4; hits give low values; B-score at 10 µM; 0.92% of 310,000 active; AID 463111, 2010;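 active means B-score of the integrated calcium signal more than 4 SD below the library mean, with starting fluorescence not abnormally high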;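 further: negative B-score means reduced calcium response which marks RGS4 activation or potentiation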
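System – HEK293 FlpIn-TREx cells, stable M3R, doxycycline-inducible RGS4 · Reagent – ECmax carbachol challenge · Times – compound preincubation 20 min at room temperature before agonist · Technique – Fluo4 fluorescence kinetic imaging of calcium · Measure – B score of integrated Fluo4 ratio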
MrgX1 antag: antagonists of human MrgX1 receptor, primary screen, HEK293 cells, Fluo-4 calcium flux | BAM8-22 antagonism; hits give low values | B-score at 10 µM | 1.3% of 310,000 active | AID 588676, 2011;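 active means calcium-response B-score plate-corrected more than 3 library SD below zero, starting fluorescence within 5 deviations, no agonist response on first addition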;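 further: peak minus trough fluorescence over baseline after final BAM8-22 challenge near maximal dose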
RGS4 inh valid: enhanced carbachol calcium response, M3R/RGS4 cells, RGS4 inhibitor project, cell-based, validation screen, HEK293 M3R/RGS4, calcium flux; carbachol calcium Fluo-4 fluorescence; carbachol added at its EC20; 0 = buffer wells, 100 = carbachol control; shares compounds with RGS4 block; calcium response, % at 10 µM; 65% of 1,700 active;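 active means duplicate-averaged calcium response above the buffer-only control mean plus 5 SD of those controls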;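 further: integrated fluorescence ratio F max minus min over baseline F0; higher response in RGS4-induced cells means RGS4 inhibition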
M3R Ca ctr: carbachol calcium response in non-induced M3R cells, confirmation, counter-screen for RGS4 inhibitor project, cell-based, HEK293 M3R | carbachol calcium Fluo-4; submaximal (EC20) carbachol stimulus; buffer wells 0%, carbachol control wells 100% | shares compounds with RGS4 block | activity (percent), % at 10 µM | 20% of 1,900 active | AID 493000, 2010; call rule not given here;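 further: RGS4 induction absent so cells express M3R without RGS4; higher means more calcium signal and flags a non-specific hit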
RGS4 inh ctr2: signal in non-induced cells without carbachol, RGS4 inhibitor counter-screen; shares compounds with RGS4 block; HEK293 M3R/RGS4 non-induced, Fluo-4 calcium, no carbachol; normalised: buffer wells 0%, carbachol wells 100%; calcium response (agonist-mode artifact), % at 10 µM; 22% of 1,900 active; AID 493001;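 active means duplicate-averaged calcium rise in uninduced cells above buffer wells' mean plus 5 SD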
Active calls of the source: *. Compounds with a hit are over-represented: about 3.5% of the library has one in this group of screens.

What do the screens show for `COCc1cc(C)nc(Nc2ccccc2OC)c1C#N`?
RGS4 block: inactive; MrgX1 ag: inactive; MrgX1 allo act: inactive; RGS4 pot: inactive; MrgX1 antag: inactive

Results for Cc1ccsc1/C=N/NC(=S)NCc1ccccc1 ?
RGS4 block: inactive; MrgX1 ag: inactive; MrgX1 allo act: inactive; RGS4 pot: inactive; MrgX1 antag: inactive; M3R Ca ctr: inactive; RGS4 inh ctr2: inactive

What do the screens show for `Cc1cccc(C)c1OCc1cc(C(=O)NCc2cn(C)nc2C)no1`?
RGS4 block: inactive; MrgX1 ag: inactive; MrgX1 allo act: inactive; RGS4 pot: inactive; MrgX1 antag: inactive

How did Cc1cc(C)n(C(C[N+](=O)[O-])c2ccc(Cl)cc2)n1 (stereo unspecified) do in these assays?
RGS4 block: 14*; MrgX1 ag: inactive; MrgX1 allo act: inactive; RGS4 pot: inactive; MrgX1 antag: inactive; RGS4 inh valid: 8.0%*; M3R Ca ctr: 44%*; RGS4 inh ctr2: 22%*

How did CCOc1ccc(/C=C/C(=O)OC(C)C(=O)NC2CCCCC2C)cc1OC (stereo unspecified) do in these assays?
RGS4 block: inactive; MrgX1 ag: inactive; MrgX1 allo act: inactive; RGS4 pot: inactive; MrgX1 antag: inactive

Results for COC(=O)/C=C/S(=O)(=O)c1ccc(NC(C)=O)cc1 ?
RGS4 block: 6*; MrgX1 ag: inactive; MrgX1 allo act: inactive; RGS4 pot: inactive; MrgX1 antag: inactive; RGS4 inh valid: 54%*; M3R Ca ctr: 38%*; RGS4 inh ctr2: 13%*

How did CC(=O)Nc1cccc(/C(C)=N/NC(=O)c2ccc3c(c2)OCO3)c1 do in these assays?
RGS4 block: inactive; MrgX1 ag: inactive; MrgX1 allo act: inactive; RGS4 pot: inactive; MrgX1 antag: inactive

Results for CC(=O)Oc1c(S(=O)(=O)c2ccc(C)cc2)c(C)nn1C(C)(C)C ?
RGS4 block: inactive; MrgX1 ag: inactive; MrgX1 allo act: inactive; RGS4 pot: inactive; MrgX1 antag: inactive

What do the screens show for `COc1ccc2nc(/C=N/NC(=O)[C@@H]3CCCN3C(=O)OC(C)(C)C)ccc2c1`?
RGS4 block: inactive; MrgX1 ag: inactive; MrgX1 allo act: inactive; RGS4 pot: inactive; MrgX1 antag: inactive

What do the screens show for `CC1(C)OC(=O)C(=CNCCc2ccc(O)cc2)C(=O)O1`?
RGS4 block: 5.7*; MrgX1 ag: inactive; MrgX1 allo act: inactive; RGS4 pot: inactive; MrgX1 antag: inactive; RGS4 inh valid: inactive; M3R Ca ctr: inactive; RGS4 inh ctr2: inactive

Results for OC(CNCC(c1ccc(Cl)cc1Cl)c1c[nH]c2ccccc12)c1ccccc1 (stereo unspecified) ?
RGS4 block: 4.9*; MrgX1 ag: inactive; MrgX1 allo act: inactive; RGS4 pot: inactive; MrgX1 antag: inactive; RGS4 inh valid: 17%*; M3R Ca ctr: inactive; RGS4 inh ctr2: 14%*

Results for Cc1c(NC(=O)CN2CCCC(C)C2)ccc2nsnc12 (stereo unspecified) ?
RGS4 block: inactive; MrgX1 ag: inactive; MrgX1 allo act: inactive; RGS4 pot: inactive; MrgX1 antag: inactive

How did Cc1ccc(S(=O)(=O)NNC(=O)C(O)(c2ccccc2)c2ccccc2)cc1 do in these assays?
RGS4 block: inactive; MrgX1 ag: inactive; MrgX1 allo act: inactive; RGS4 pot: inactive; MrgX1 antag: inactive

How did CCOc1ccccc1CN1CCNC(=O)C1CC(=O)NCc1nccn1CC (stereo unspecified) do in these assays?
RGS4 block: inactive; MrgX1 ag: inactive; MrgX1 allo act: inactive; RGS4 pot: inactive; MrgX1 antag: inactive

Results for COc1cc(CC(NC(C)=O)C(=O)NC2CCN(C(=O)Nc3ccccc3C)CC2)cc(OC)c1 (stereo unspecified) ?
RGS4 block: inactive; MrgX1 ag: inactive; MrgX1 allo act: inactive; RGS4 pot: inactive; MrgX1 antag: inactive

Results for Cc1cc(-c2ccccc2)[nH]c(=O)c1S(=O)(=O)c1ccccc1 ?
RGS4 block: inactive; MrgX1 ag: inactive; MrgX1 allo act: inactive; RGS4 pot: inactive; MrgX1 antag: inactive

Results for Cc1c(C(=O)N2CCCCC2)c(S(=O)(=O)NCc2ccc(Cl)cc2)c(C)n1C ?
RGS4 block: inactive; MrgX1 ag: inactive; MrgX1 allo act: inactive; RGS4 pot: inactive; MrgX1 antag: inactive

How did O=C(N/N=C/c1ccc(OC2CSC2)cc1)c1ccccc1 do in these assays?
RGS4 block: inactive; MrgX1 ag: inactive; MrgX1 allo act: inactive; RGS4 pot: inactive; MrgX1 antag: inactive

Results for Cc1ccc(S(=O)(=O)NC2=NCN(CC(=O)O)CN2)cc1 ?
RGS4 block: inactive; MrgX1 ag: inactive; MrgX1 allo act: inactive; RGS4 pot: inactive; MrgX1 antag: inactive

How did Cc1c(NC(=O)CSc2ccccc2Cl)c(=O)n(-c2ccccc2)n1C do in these assays?
RGS4 block: inactive; MrgX1 ag: inactive; MrgX1 allo act: inactive; RGS4 pot: inactive; MrgX1 antag: inactive

What do the screens show for `CCCCS(=O)(=O)/C=C\C1C2C=CC(C2)C1S(=O)(=O)CCCC` (stereo unspecified)?
RGS4 block: inactive; MrgX1 ag: inactive; MrgX1 allo act: inactive; RGS4 pot: inactive; MrgX1 antag: inactive

Results for O=C(CSc1nnnn1C1CCCC1)Nc1ccccc1F ?
RGS4 block: inactive; MrgX1 ag: inactive; MrgX1 allo act: inactive; RGS4 pot: inactive; MrgX1 antag: inactive
